Screening results deposited in PubChem by several laboratories.
SENP7 block: blocks the human protease SENP7; Q9BQF6; recombinant SENP7, Z-RLRGG-aminoluciferin luminescence, 40 min; inhibition, % at 5 µM; actives 1.5% (n = 330,000); AID 434973;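 active = inhibition above about 50% at the single test dose, limit read from the data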;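 also: plate controls were DMSO with enzyme for no effect and no enzyme buffer wells for full effect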
SENP8 block-1: blocks human SENP8 cleavage of Nedd8 substrate; Q96LD8; recombinant SENP8, Nedd8 substrate fluorescence; inhibition, % at 20 µM; actives 0.64% (n = 360,000); AID 602440; in the data active = inhibition mostly above about 40%, no sharp cut-off; inactive = mostly below about 27%
Target sequence (Q96LD8 whole entry, looked up): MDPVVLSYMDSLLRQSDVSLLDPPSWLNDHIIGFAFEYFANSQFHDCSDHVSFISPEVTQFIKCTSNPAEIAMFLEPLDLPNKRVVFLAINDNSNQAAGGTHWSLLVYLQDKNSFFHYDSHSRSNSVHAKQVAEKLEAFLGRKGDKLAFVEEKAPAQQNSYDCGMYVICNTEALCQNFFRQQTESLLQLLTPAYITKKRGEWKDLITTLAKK
SENP6 inh: inhibitors of human SENP6 protease; actives 1.8% (n = 330,000); Recombinant SENP6 catalytic domain, aminoluciferin luminescence; inhibition, % at 10 µM; Q9GZR1;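 active = inhibition above about 50% at the single tested dose, limit read from the data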;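 also: plate controls were DMSO wells with enzyme for no effect and DMSO wells lacking enzyme for full effect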
UCH37 inh: inhibitors of human deubiquitinating enzyme UCH37; Q9Y5K5; purified proteasome/UCH37, Ub-AMC cleavage fluorescence; inhibition, % (no concentration beside the values); actives 0.33% (n = 330,000); AID 588478;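 active = mean inhibition over replicate wells above about 20%, limit read from the data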;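 also: 0% = compound-free wells with enzyme and 100% = wells lacking proteasome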
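assay system = human UCH37 enzyme supplied as purified proteasome complex | amount = proteasome at 0.15 nM in the dispensed enzyme solution | schedule = 30 min compound-proteasome preincubation then 25 min substrate reaction, room temperature | measured by = fluorescence, ex 355 nm, em 460 nm | benchmarks = no-proteasome wells (full inhibition) and compound-free wells (no inhibition)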
SENP1 inh: blocks the human SENP1 SUMO protease catalytic domain; recombinant SENP1 catalytic domain, CyPet-SUMO1-YPet FRET cleavage; actives 0.21% (n = 360,000); inhibition, % at 10 µM;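 active = inhibition at least 30% at 10 µM, raw YFP signal under a set limit, fluorescence ratio 0.5 to 1.5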;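 also: 0% = enzyme with DMSO and 100% = no enzyme wells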
Target sequence (Q9P0U3 419-644 limits assumed): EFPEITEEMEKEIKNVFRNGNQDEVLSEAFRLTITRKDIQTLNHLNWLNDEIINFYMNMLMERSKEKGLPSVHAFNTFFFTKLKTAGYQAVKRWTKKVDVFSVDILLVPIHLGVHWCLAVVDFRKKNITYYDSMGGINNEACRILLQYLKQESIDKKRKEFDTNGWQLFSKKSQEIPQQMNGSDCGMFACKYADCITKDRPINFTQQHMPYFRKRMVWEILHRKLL
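System: Recombinant human SENP1 catalytic domain, His6-tagged | Incubation: Enzyme reaction for 50 min at room temperature, dark | Medium: Tris pH 8 with BME, BSA, NP40 and catalase | Also added: 25 nM SUMO1 FRET substrate | Compound: 10 µM single point, 0.5% DMSO | Measured by: FRET fluorescence in CFP and YFP emission channels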
SENP8 block-2: SENP8 protease inhibition; Q96LD8; purified SENP8, Z-RLRGG-aminoluciferin cleavage, luminescence; inhibition, % at 10 µM; actives 1.2% (n = 330,000); AID 2540; in the data active = inhibition above about 50%
* = called active by the depositor; i = inactive; . = no result given. In the library only some 2.6% were active in any assay of this set; here they are far more common.

SMILES	SENP7 block	SENP8 block-1	SENP6 inh	UCH37 inh	SENP1 inh	SENP8 block-2
O=C(O)c1cc(NN=Nc2ccc(Br)cc2)cc([N+](=O)[O-])c1	14.7	28.5	52.3*	.	-1.2	11.3
CCOC(=O)/C(C#N)=C\N(C)C	4.8	12.1	5.4	-0.1	2.9	-2.4
Cc1cc(C)nc(NN=Cc2ccccc2OCc2ccc([N+](=O)[O-])cc2)n1	.	.	.	5.3	.	.
Clc1ccc2[nH]c(-c3ccccc3)cc2c1	60.2*	-372.3	69.9*	-15.6	-1.2	62.3*
Cc1ccc(C)c(OCC(=O)NN=Cc2c(C)nn(-c3ccccc3)c2Cl)c1	.	.	.	4.3	.	.
O=C(O)CCc1nn2cc(-c3ccccc3)nc2[nH]c1=O	-5.6	-416.5	-12.8	-140.3	5.8	-11.6
NS(=O)(=O)c1ccc(N/C=C\C(=O)c2ccc(F)cc2)cc1	70.0*	-432.1	42.5	-11.9	-55.3	63.9*
CC1=CCC(C(=O)O)(C(=O)NN=Cc2cccs2)C(c2ccc(Cl)cc2)C1 (centres undefined)	.	.	.	3.4	.	.
CC(=O)Nc1ccc(C=NN2C(C)CCCC2C)cc1 (centres undefined)	.	.	.	1.8	.	.
COc1cccc2cc(-c3n[nH]c(=S)n3C)oc12	-4.8	-431.8	-15.5	-20.9	-0.5	4.9
CCCSc1nc(-c2ccccc2)cc(C(F)(F)F)c1C#N	5.0	-264.7	-3.9	-5.3	1.1	-0.9
Oc1ccc(C=NNc2cc(N3CCCC3)nc(N3CCCC3)n2)cc1	.	.	.	-37.2	.	.
CCc1ccccc1NC(=O)Nc1ccc2c(c1)OCO2	82.4*	8.4	-12.2	1.1	1.9	37.1
COc1ccc2nc(NNC(=O)c3cc(=O)c4ccccc4o3)sc2c1	-2.3	-47.3	47.2	.	29.8	22.5
Cc1cc(O)c2c(=NN)c(-c3csc(C)n3)coc2c1	.	.	.	1.1	.	.
C/C(=N\OC(=O)NC(C)C)c1sc(-c2ccccc2)nc1C	4.9	15.7	24.9	.	1.7	1.6
CCc1nc2ccc(C(=O)Nc3ccc4c(c3)OCO4)cc2nc1CC	49.7	15.9	13.5	2.3	-1.9	51.4*
C[C@@H](OC(=O)N(C)Cc1ccccc1)[C@H]1O[C@]2(C)CCCC[C@H]1O2	-1.2	14.9	0.7	30.0*	1.1	-0.7
Cc1ccccc1-c1nc(-c2ccc(NC(=O)c3ccc(Br)o3)cc2)no1	2.4	-6.0	27.9	-47.3	2.0	12.9
COc1cc(/C=C2\SC(N3CCC(C)CC3)=NC2=O)ccc1O	7.0	-79.7	-9.7	4.9	63.0*	4.9
O=C1C(=O)c2c(C(=O)c3ccccc3)coc2-c2ccccc21	8.1	60.6*	37.5	9.5	4.3	4.7
CCCCNC(=O)N(O)C1N(N=Cc2ccc(N(C)C)cc2)C(=S)SC1(C)C (centres undefined)	.	.	.	1.2	.	.
CN1/C(=C/c2cc[n+](C)c3ccccc23)C=Cc2ccccc21	.	58.0*	.	8.8	-2.7	.
COc1ccc(NC(=S)NC(NC(C)=O)C(Cl)(Cl)Cl)c([N+](=O)[O-])c1 (centres undefined)	4.6	19.1	5.0	-1.5	2.0	0.5
O=C(CSc1nc2ccccc2o1)NN=Cc1ccccc1	.	.	.	2.4	.	.
SMILES	SENP7 block	SENP8 block-1	SENP6 inh	UCH37 inh	SENP1 inh	SENP8 block-2
COc1cccc2cc(-c3ccnc(N)n3)oc12	53.3*	-435.8	14.8	.	-0.7	21.1
Cn1c2ccccc2c(=O)n2c(=O)c3ccccc3cc12	95.3*	.	90.4*	.	.	96.9*
O=[N+]([O-])c1cc(CN2CCN(c3ccccc3)CC2)c(O)c2ncccc12	9.4	48.0*	19.3	11.2	-3.5	2.4
COc1ccc(-c2nn(CCC(=O)O)cc2C=NNC(N)=S)cc1	.	.	.	2.8	.	.
O=[N+]([O-])c1ccc(/C=N/Nc2ccc3ccccc3c2)o1	7.1	27.8	9.3	.	37.9*	-3.0
O=C(CSc1ncn[nH]1)Nc1nc(-c2ccccc2)cs1	-3.3	7.9	3.0	28.4*	0.0	-15.5
COC(=O)CCC(=O)OC1(C)C(=O)C2=CN(CCN3CCOCC3)C(c3ccc(OC)cc3)=CC2=C(Br)C1=O (centres undefined)	16.3	.	52.0*	.	.	22.5
NC(=S)NN=Cc1coc2ccc(Cl)cc2c1=O	.	.	.	2.4	.	.
O=c1cc(-c2ccc(O)c(O)c2)oc2cc(O[C@@H]3O[C@H](CO)[C@@H](O)[C@H](O)[C@H]3O)cc(O)c12	-3.7	27.3	17.2	5.9	34.1*	8.7
O=[N+]([O-])c1ccccc1C=NNc1nccnc1Cl	.	.	.	11.0	.	.
O=C(NN=Cc1ccc(O)cc1)c1cccc(NN=Cc2ccc(O)cc2)c1	.	.	.	-17.1	.	.
O=C(Cn1cnc2ccccc21)NN=Cc1ccccc1[N+](=O)[O-]	.	.	.	4.5	.	.
O=C(Nc1ccc2ccccc2c1)c1ccccc1[N+](=O)[O-]	.	i	.	-38.8	-4.0	.
CC(=NNC(=O)CCc1ccccc1)c1ccco1	.	.	.	-1.0	.	.
O=C(Nc1ccc2c(c1)OCO2)c1cnccn1	19.1	-1.1	6.5	6.6	2.1	11.1
O=C(/C=C/c1cccs1)N1CCN(c2ccccc2F)CC1	6.1	6.9	-6.6	7.2	0.6	-0.1
O=[N+]([O-])C(N=Nc1ccccc1)=NNc1ccccc1	.	.	.	5.2	.	.
Cc1cc(/C=C(\C#N)c2nc3ccccc3[nH]2)c(C)n1C	0.2	-82.7	-0.7	25.5*	-42.9	-5.3
COc1ccc(C=NNC(=O)c2cc(-c3ccccc3)nc3ccccc23)cc1O	.	.	.	1.6	.	.
O=c1c2c(nc3cc(-c4ccccc4Cl)[nH]n13)CCS2	36.9	-282.4	85.5*	-16.5	-34.8	76.8*
CC(=O)Nc1ccc(Oc2ccc([N+](=O)[O-])cc2Cl)cc1	0.5	10.6	-0.2	2.6	2.5	-13.9
Cc1nonc1C(=O)N/N=C/c1cccc(O)c1	92.2*	13.8	83.6*	.	0.9	86.5*
CC(C)COc1ccc(-c2nn(-c3ccccc3)cc2/C=C2/SC(=S)N(CC(=O)O)C2=O)cc1	1.8	9.6	-7.0	21.9*	-6.6	10.0
O=C(Nc1ccc2c(c1)OCO2)c1nn(-c2ccccc2)c(=O)c2ccccc12	2.6	31.4	-17.2	3.2	2.8	-5.6
Cc1cc(=O)oc2cc(OCC(=O)NN=Cc3ccccc3[N+](=O)[O-])ccc12	.	.	.	0.8	.	.
O=[N+]([O-])c1cc(Cl)c(O)c2ncccc12	18.6	38.7	20.4	24.7*	-2.9	-5.6
CCN1/C(=C/c2ccc3ccccc3[n+]2CC)C=Cc2ccccc21	7.7	42.3*	-1.6	3.8	63.1*	11.5
Cc1[nH]n(-c2ccccc2)c(=O)c1C(c1ccc(C(=O)O)cc1)c1c(C)[nH]n(-c2ccccc2)c1=O	18.0	71.2*	26.1	8.1	2.5	-2.7
CCn1c(C)cc(/C=C2/SC(=S)N(CC(=O)O)C2=O)c1C	-6.6	-12.5	-25.8	20.5*	-38.3	-14.3
O=C(Nc1ccc([N+](=O)[O-])cn1)c1ccc2c(c1)OCO2	67.4*	8.7	24.3	0.8	1.1	-14.2
